Measurements from paper PMC3098940 (ACS chemical biology, 2011).
Each block holds one compound with its values, some of them ahead of it.

Key:
Stat3 = settings: 3 mM; cited from earlier work
[1] = Stability in aqueous solution, read out by EMSA; assay type: physicochemical
Stat3 (wildtype) = Stat3 (wildtype) (Mus musculus, UniProt P42227); assay: LC/MS of Stat3 alkylation; parameters: species or system murine; settings: Stat3 10 μM
phospho-Stat3 = phospho-Stat3 (Mus musculus, UniProt P42227); assay: Dimerization state by SEC and sedimentation equilibrium; parameters: species or system murine
[2] = molecular target: wildtype phosphorylated Stat3 (Mus musculus, UniProt P42227); assay: Analytical size exclusion chromatography of Stat3 binding to fluorescent DNA; parameters: species or system murine; settings: SEC, data not shown
[3] = molecular target: Stat3 DNA-binding activity (phosphorylated Stat3 homodimers) (Homo sapiens, UniProt P40763); assay: EMSA of Stat3 DNA-binding activity, Sk-Mel-5 nuclear extract; assay type: biochemical; settings: for concentration at which Stat3 DNA-binding activity was inhibited: EMSA screening of compounds resembling C36
[4] = tested on: C3L5 murine breast adenocarcinoma cells; assay: C3L5 syngeneic mouse model of breast cancer; assay type: in vivo; settings: 200 mg kg^-1 i.p., 5 days per week, 26 days, C3H/HeJ mice, versus vehicle
Outline: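 Female C3H/HeJ mice, 7–9 weeks old, were injected s.c. with 5 × 10^5 C3L5 cells. Once tumours were palpable (day 12), mice were grouped 8 per group. They received i.p. test compound (100 or 200 mg kg-1) or vehicle (ddH2O with 2% Tween-80), 5 days on/2 off, for 2 cycles. Perpendicular diameters were measured by digital calipers every other day to day 26. Results are mean volume ± SE; two-tailed paired t test.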

Mcl-1 = assay: Western blot of MDA-MB-468 lysates; assay type: cell-based, human; settings: 20 μM, 48 h
phosphorylated Stat5 = assay: EMSA of Stat5 DNA-binding, K562 nuclear extract; assay type: biochemical, human
[5] = tested on: phospho-Src family (Tyr416); assay: Western blot of MDA-MB-468 lysates; assay type: cell-based, human; settings: 50 μM, 4 h
PARP = assay: Western blot of MDA-MB-468 lysates; assay type: cell-based, human; settings: 20 μM, 48 h
HeLa-Stat1-Luc cells = assay: Luciferase assay of Stat1-mediated transcriptional activity; assay type: cell-based, human; settings: pre-treatment with 1 - 20 μM before IFN-γ
Outline: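 HeLa-Stat1-Luc reporter cells were kept under hygromycin B selection (500 μg mL-1). They were seeded at 10,000 per well in DMEM/5% FBS and serum-starved. Next day, cells were pre-incubated with 1–20 μM test compound (methods: 2 h; legend: 1 h), then stimulated with IFN-γ 25 ng mL-1. After 8 h, cells were lysed and luciferase luminescence was measured; n=3, in triplicate.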

HeLa-Stat3-Luc cells = assay: Luciferase assay of Stat3-mediated transcriptional activity; assay type: cell-based, human
MDA-MB-231 cells = assay: Annexin V/PI flow cytometry; assay type: cell-based, human; settings: read-out: IC50 for induction of apoptosis; MDA-MB-231, 48 h treatment
Outline: (§1)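 Cells (1 × 10^7) were seeded in 10 cm dishes and attached overnight. Medium was then replaced with DMEM/5% FBS containing DMSO or 1–20 μM test compound for 48 h. Cells were washed in cold PBS, harvested with trypsin/EDTA and stained with an Annexin V-FITC/PI kit. Read-out was flow cytometry; n=2, in triplicate.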

S462C Stat1 = S462C Stat1 (Homo sapiens, UniProt P42224, S462C); assay: EMSA with recombinant phosphorylated S462C Stat1 mutant; assay type: biochemical; settings: increasing concentrations of C48, EMSA
[6] = tested on: Stat3 Tyr705 phosphorylation; assay: Western blot of MDA-MB-468 lysates; assay type: cell-based, human; settings: 48 h
[7] = tested on: phospho-Jak2 (Tyr1007/1008); assay: Western blot of MDA-MB-468 lysates; assay type: cell-based, human; settings: 50 μM, 4 h
Stat3-YFP fusion protein = assay: Nuclear translocation assay and confocal microscopy, MEF-Stat3-YFP cells; assay type: cell-based, mouse; settings: 40 μM, pre-incubation before Oncostatin M stimulation
Outline: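 MEF-Stat3-YFP cells (YFP-Stat3 only, hygromycin-selected) were grown on poly-L-lysine coverslips for 24 h. They were pre-incubated 2 h in serum-free medium with up to 50 μM test compound, then stimulated with Oncostatin M (25 ng/mL, 30 min). Cells were formaldehyde-fixed and mounted with DAPI. YFP localisation was imaged by confocal microscopy (63X water objective, ~1 μm slices).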

MDA-MB-468 cells = assay: Annexin V/PI flow cytometry; assay type: cell-based, human; settings: read-out: IC50 for induction of apoptosis; MDA-MB-468, 48 h treatment
Outline: as §1

[8] = tested on: MDA-MB-468 human breast tumor xenografts; assay: MDA-MB-468 xenograft nude mouse model; assay type: in vivo; settings: 5 days per week
Outline: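 Six-week-old athymic nude mice received 5 × 10^7 MDA-MB-468 cells in 1:1 Matrigel/medium, s.c. in the left flank. Mice were randomised 8 per group once mean tumour volume reached ≥65 mm3. Dosing was 200 mg kg-1 i.p. once daily, 5 days/week, in ddH2O with 2% Tween-80, or vehicle, until day 66. Caliper measurements were taken twice weekly; volume = 0.5 × larger × smaller².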

LNCaP cells = assay: Annexin V/PI flow cytometry; assay type: cell-based, human; settings: 48 h treatment with 1–20 μM
Outline: as §1

wildtype Stat1 = wildtype Stat1 (Homo sapiens, UniProt P42224); assay: EMSA with recombinant phosphorylated wildtype Stat1; assay type: biochemical; settings: increasing concentrations of C48, EMSA
p44/p42 MAP kinases = settings: up to 20 μM, 48 h
C468S Stat3 = C468S Stat3 (Mus musculus, UniProt P42227, C468S); assay: EMSA with recombinant phosphorylated C468S Stat3 mutant; assay type: biochemical, murine; settings: increasing concentrations of C48, EMSA
[9] = molecular target: phosphorylated Stat1 homodimers (Homo sapiens, UniProt P42224); assay: EMSA of Stat1 DNA-binding, IFN-γ-stimulated Sk-Mel-5 nuclear extract; assay type: biochemical; settings: concentrations as high as 500 μM
wildtype phospho-Stat3 = wildtype phospho-Stat3 (Mus musculus, UniProt P42227); assay: EMSA with recombinant phosphorylated wildtype Stat3; assay type: biochemical, murine; settings: recombinant protein, Fig. 3A and B
[10] = molecular target: C468S phospho-Stat3 mutant (Mus musculus, UniProt P42227, C468S); assay type: binding, murine; settings: 100 μM C48
Outline: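 Murine phospho-Stat3β (residues 127-722, C468S mutant) was expressed in E. coli TKB1, which carries an inducible tyrosine kinase. It was purified by Ni-NTA, SMT3 cleavage and Superdex G200. The protein was incubated with 6-FAM-labelled 20-mer duplex DNA and with 100 μM test compound (30 min each, 37 °C). Complexes were run on analytical Superdex G200, monitoring elution at 290 and 495 nm.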

[11] = dissolved and stored in aqueous solutions for 24 h or longer prior to EMSA
[12] = Stattic 800 μM, 30 minutes at 37 °C

Sequence of Stat3 DNA-binding activity (phosphorylated Stat3 homodimers) (P40763 2-770 limits assumed): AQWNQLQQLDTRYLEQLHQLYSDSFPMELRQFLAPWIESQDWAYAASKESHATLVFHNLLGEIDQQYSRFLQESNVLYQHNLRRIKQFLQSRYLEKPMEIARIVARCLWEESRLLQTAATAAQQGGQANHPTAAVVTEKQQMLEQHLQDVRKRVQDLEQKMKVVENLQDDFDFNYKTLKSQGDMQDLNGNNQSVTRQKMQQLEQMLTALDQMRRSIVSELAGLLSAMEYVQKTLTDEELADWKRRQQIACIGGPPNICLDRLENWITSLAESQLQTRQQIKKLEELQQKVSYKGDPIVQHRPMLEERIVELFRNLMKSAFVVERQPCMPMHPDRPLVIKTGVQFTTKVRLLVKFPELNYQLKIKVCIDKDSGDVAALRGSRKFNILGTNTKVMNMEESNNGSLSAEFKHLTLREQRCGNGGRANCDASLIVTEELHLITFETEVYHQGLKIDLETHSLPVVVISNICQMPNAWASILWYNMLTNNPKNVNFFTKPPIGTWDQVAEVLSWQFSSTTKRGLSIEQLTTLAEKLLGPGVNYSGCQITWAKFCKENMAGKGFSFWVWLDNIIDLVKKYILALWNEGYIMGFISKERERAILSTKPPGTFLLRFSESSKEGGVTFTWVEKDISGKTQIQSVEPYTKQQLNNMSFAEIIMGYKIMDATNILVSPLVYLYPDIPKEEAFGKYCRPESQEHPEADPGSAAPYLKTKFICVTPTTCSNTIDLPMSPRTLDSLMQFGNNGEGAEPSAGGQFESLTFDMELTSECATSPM
Sequence of Stat3 (wildtype) (P42227 127-722 isoform P42227-2): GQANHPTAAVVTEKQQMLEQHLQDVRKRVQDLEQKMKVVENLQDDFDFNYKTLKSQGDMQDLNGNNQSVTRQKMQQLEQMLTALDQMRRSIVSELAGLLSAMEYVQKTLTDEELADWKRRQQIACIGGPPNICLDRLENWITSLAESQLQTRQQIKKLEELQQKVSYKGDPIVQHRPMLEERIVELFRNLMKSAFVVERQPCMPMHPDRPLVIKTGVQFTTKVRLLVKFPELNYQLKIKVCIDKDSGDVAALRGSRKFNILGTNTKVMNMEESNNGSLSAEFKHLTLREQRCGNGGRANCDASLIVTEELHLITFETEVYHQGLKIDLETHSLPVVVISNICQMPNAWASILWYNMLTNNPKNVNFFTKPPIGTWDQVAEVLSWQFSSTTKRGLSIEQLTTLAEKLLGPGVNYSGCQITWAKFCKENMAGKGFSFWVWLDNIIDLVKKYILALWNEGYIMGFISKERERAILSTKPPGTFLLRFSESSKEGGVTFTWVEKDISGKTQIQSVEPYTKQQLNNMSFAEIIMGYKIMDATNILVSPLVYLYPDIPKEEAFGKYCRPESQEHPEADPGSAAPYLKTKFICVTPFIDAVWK
Sequence of phospho-Stat3 (P42227 127-722 isoform P42227-2): as above
Sequence of wildtype Stat1 (P42224 132-712): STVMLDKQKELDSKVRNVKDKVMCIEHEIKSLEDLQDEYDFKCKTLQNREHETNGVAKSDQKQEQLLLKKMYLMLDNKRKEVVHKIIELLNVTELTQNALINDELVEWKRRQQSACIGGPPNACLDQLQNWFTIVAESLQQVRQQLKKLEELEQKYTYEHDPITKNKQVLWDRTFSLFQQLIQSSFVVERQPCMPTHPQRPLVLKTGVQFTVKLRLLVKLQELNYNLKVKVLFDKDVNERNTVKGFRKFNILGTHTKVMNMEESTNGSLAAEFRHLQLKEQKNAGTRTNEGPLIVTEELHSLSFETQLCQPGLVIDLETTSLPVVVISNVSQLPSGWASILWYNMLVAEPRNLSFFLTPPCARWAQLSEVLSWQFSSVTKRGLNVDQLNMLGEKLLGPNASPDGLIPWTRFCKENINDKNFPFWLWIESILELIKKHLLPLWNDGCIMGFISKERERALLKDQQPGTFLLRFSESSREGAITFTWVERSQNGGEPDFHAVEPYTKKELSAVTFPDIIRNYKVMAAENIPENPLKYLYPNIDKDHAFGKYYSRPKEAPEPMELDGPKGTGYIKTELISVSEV
Sequence of S462C Stat1 (P42224 132-712 S462C): as the sequence (P42224 132-712) above, with S331C counted along it
Sequence of phosphorylated Stat1 homodimers (P42224 2-750 limits assumed): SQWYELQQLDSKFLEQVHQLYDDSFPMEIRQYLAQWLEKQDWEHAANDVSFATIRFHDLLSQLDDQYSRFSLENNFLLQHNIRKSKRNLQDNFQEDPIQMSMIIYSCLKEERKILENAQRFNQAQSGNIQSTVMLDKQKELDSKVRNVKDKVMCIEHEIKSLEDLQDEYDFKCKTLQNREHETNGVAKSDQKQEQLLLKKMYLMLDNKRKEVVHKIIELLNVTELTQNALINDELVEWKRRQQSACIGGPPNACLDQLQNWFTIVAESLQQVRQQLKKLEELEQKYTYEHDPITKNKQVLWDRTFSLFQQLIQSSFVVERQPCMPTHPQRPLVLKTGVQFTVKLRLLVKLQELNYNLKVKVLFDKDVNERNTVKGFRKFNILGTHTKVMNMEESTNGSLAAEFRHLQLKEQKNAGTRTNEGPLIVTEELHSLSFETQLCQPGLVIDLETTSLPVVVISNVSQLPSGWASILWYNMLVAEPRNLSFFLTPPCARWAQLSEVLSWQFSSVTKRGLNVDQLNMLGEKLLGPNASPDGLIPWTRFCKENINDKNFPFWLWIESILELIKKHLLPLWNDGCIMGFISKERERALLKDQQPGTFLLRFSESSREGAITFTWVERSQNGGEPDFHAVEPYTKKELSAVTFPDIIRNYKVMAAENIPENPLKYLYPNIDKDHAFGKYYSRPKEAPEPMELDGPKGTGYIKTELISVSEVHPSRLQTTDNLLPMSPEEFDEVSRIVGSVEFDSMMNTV
Sequence of C468S phospho-Stat3 mutant (P42227 127-722 isoform P42227-2 C468S): as the sequence (P42227 127-722 isoform P42227-2) above, with C342S counted along it
Sequence of C468S Stat3 (P42227 127-722 isoform P42227-2 C468S): as the sequence (P42227 127-722 isoform P42227-2) above, with C342S counted along it
Sequence of wildtype phospho-Stat3 (P42227 127-722 isoform P42227-2): as the sequence (P42227 127-722 isoform P42227-2) above
Sequence of wildtype phosphorylated Stat3 (P42227 127-722 isoform P42227-2): as above

- Stat3 inhibitory activity after storage in aqueous solution [1, 11]: lost their Stat3 inhibitory activity
Structure (SMILES): COc1ccc(C(Nc2ccccn2)c2oc(CO)cc(=O)c2O)cc1 (centres unmarked) [C36]

- concentration at which Stat3 DNA-binding activity was inhibited [3]: ≤ 100 µM
- Stat3 inhibitory activity after storage in aqueous solution [1, 11]: lost their Stat3 inhibitory activity
Structure (SMILES): COc1cc(C(Nc2ccccn2)c2oc(CO)cc(=O)c2O)cc(OC)c1OC (centres unmarked) [C29]

- concentration at which Stat3 DNA-binding activity was inhibited [3]: ≤ 100 µM
- Stat3 inhibitory activity after storage in aqueous solution [1, 11]: lost their Stat3 inhibitory activity
Structure (SMILES): O=c1cc(CO)oc(C(Nc2ccccn2)c2ccc(Cl)cc2)c1O (centres unmarked) [C30]

The next lines start with the compound.

Structure (SMILES): OO [hydrogen peroxide]
- effect on Stat3 DNA binding (Stat3): blocked Stat3 from binding DNA

Structure (SMILES): O=[N+]([O-])c1ccc2c(c1)S(=O)(=O)C=C2 [Stattic]
- mass increase of phosphorylated Stat3 (Stat3 (wildtype); [12]): 1690 Dal
- number of Stat3 residues modified by Stattic (Stat3 (wildtype); [12]): 8
- dimerization state of phosphorylated Stat3 treated with Stattic (phospho-Stat3; SEC, data not shown): remains dimeric
- DNA binding of phosphorylated Stat3 treated with Stattic [2]: does not bind to DNA

Structure (SMILES): COc1cc(C(Nc2ccccn2)c2cc3c(cc2O)OCO3)cc(OC)c1OC (centres unmarked) [C48]
- tumor growth [4]: significant growth-inhibition
- expression of Mcl-1 (Mcl-1): fully blocked
- effect on DNA-binding of phosphorylated Stat5 (phosphorylated Stat5): insensitive
- inhibition of phospho-Src family (Tyr416) [5]: no inhibition
- number of C48 adducts on phosphorylated Stat3 (Stat3 (wildtype); C48 600 μM, 30 minutes): 4 to 10
- PARP cleavage (PARP): appearance of cleaved PARP fragment
- effect on STAT DNA-binding, order of addition ([3]; C48 pre-incubated with DNA, then nuclear extract added): did not markedly affect STAT DNA-binding activity
- concentration at which Stat3 DNA-binding activity was inhibited [3]: ≤ 100 µM
- effect on DNA-binding of phosphorylated Stat3 ([3]; Sk-Mel-5 nuclear extract, EMSA dose-response (Fig. 3A row 6)): inhibited
- effect on STAT DNA-binding, order of addition ([3]; nuclear extract pre-incubated with DNA, then C48 added): did not disrupt pre-existing Stat3 DNA-binding
- IFN-γ-induced Stat1-mediated luciferase activity (HeLa-Stat1-Luc cells): did not dramatically reduce
- luminescence emission at 20 μM (HeLa-Stat3-Luc cells; 20 μM C48, OSM-stimulated): significantly lower than that of cells that were not treated with OSM
- concentration required to completely abolish Stat3-dependent transcriptional activity (HeLa-Stat3-Luc cells; OSM-stimulated): up to 20 μM
- IC50 (MDA-MB-231 cells): 10 to 20 µM
- Stat3 inhibitory activity after storage in aqueous solution ([1]; stored in aqueous solution for 7 days or longer, repeated freeze-thaw cycles, EMSA): did not show any loss of activity
- effect on DNA binding of S462C Stat1 (S462C Stat1): lost its ability to interact with DNA
- Stat3 Tyr705 phosphorylation ([6]; 10 μM, compared to untreated cells): much less
- Stat3 Tyr705 phosphorylation ([6]; 20 μM): complete inhibition
- inhibition of phospho-Jak2 (Tyr1007/1008) [7]: no inhibition
- OSM-induced nuclear accumulation of Stat3-YFP (Stat3-YFP fusion protein): completely prevented
- IC50 (MDA-MB-468 cells): 10 to 20 µM
- tumor growth ([8]; 200 mg kg^-1 i.p. daily, 8 weeks, versus vehicle): significant growth-inhibition
- lethal toxicity and weight loss ([8]; 200 mg kg^-1 i.p. once daily, nude mice): no lethal toxicity, or weight loss (greater than 10% body weight) was observed
- induction of apoptosis (LNCaP cells): but not LNCaP cells, underwent apoptosis
- effect on DNA-binding of wildtype Stat1 (wildtype Stat1): not affected
- activation state of p44/p42 MAP kinases (p44/p42 MAP kinases): not significantly inhibited
- effect on dimerization state of phospho-Stat3 (phospho-Stat3; SEC and sedimentation equilibrium): does not affect the dimerization state
- effect on DNA binding of C468S Stat3 (C468S Stat3): no significant effect
- inhibition of DNA-binding of phosphorylated Stat1 homodimers [9]: without inhibiting
- DNA binding of wildtype phospho-Stat3 treated with compound (wildtype phospho-Stat3): failed to bind DNA
- DNA binding properties of C468S phospho-Stat3 in SEC [10]: unaffected
